Experiments:
[1] = biological target: T1, Serine/threonine-protein kinase PAK 1 (Homo sapiens, UniProt Q13153); assay: Inhibition of PAK1 phosphorylation at ser144 residue in human MDA-MB-231 cells after 1 to 24 hrs by Western blot analysis; type: cell-based; conditions: dose 2.5-20 µM, time 1-24 hrs
Method in brief: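 Whole-cell extracts made from 1×10^6 treated cells in RIPA buffer (50 mM Tris/HCl pH 7.4, 150 mM NaCl, 1% NP-40, 0.25% deoxycholate, 1 mM EDTA, protease inhibitors). Proteins separated by SDS-PAGE, blotted to PVDF and blocked in 5% milk in TBS-T. Membranes probed for PAK1, phospho-PAK1 Ser144, Snail and actin, with β-actin as loading control. ECL detection.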

[2] = biological target: Serine/threonine-protein kinase PAK 5 (Homo sapiens) (UniProt Q9P286); assay: (§1) Inhibtion of recombinant human PAK5 expressed in baculovirus infected sf9 insect cells assessed as residual activity at 0.1 uM using RRRLSFAEPG as substrate preincubated for 20 min followed by [gamma33P]ATP addition and measured after 120 mins by Hotspot assay relative to control; conditions: time 140.0 min
Method in brief: (§2)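 Radiometric HotSpot kinase assay. Kinase and substrate are combined in 20 mM Hepes pH 7.5, 10 mM MgCl2, 1 mM EGTA, 0.02% Brij35, 0.02 mg/mL BSA, 0.1 mM Na3VO4, 2 mM DTT and 1% DMSO. Compound is added and preincubated 20 min at room temperature. The reaction starts with ATP plus 33P-ATP at 10 µM final and runs 120 min at 25 °C. Filter-binding read-out, given as % activity remaining versus DMSO.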

[3] = biological target: Tyrosine-protein kinase receptor UFO (Homo sapiens) (UniProt P30530); assay: Inhibition of AXL (unknown origin) assessed as residual activity at 0.1 uM preincubated for 20 min followed by [gamma33P]ATP addition and measured after 120 mins by Hotspot assay relative to control; conditions: time 140.0 min; method in brief: as §2
[4] = biological target: Ephrin type-A receptor 1 (Homo sapiens) (UniProt P21709); assay: Inhibition of EPHA1 (unknown origin) assessed as residual activity at 0.1 uM preincubated for 20 min followed by [gamma33P]ATP addition and measured after 120 mins by Hotspot assay relative to control; conditions: time 140.0 min; method in brief: as §2
Chain of Ephrin type-A receptor 1 (Homo sapiens) (P21709 whole entry): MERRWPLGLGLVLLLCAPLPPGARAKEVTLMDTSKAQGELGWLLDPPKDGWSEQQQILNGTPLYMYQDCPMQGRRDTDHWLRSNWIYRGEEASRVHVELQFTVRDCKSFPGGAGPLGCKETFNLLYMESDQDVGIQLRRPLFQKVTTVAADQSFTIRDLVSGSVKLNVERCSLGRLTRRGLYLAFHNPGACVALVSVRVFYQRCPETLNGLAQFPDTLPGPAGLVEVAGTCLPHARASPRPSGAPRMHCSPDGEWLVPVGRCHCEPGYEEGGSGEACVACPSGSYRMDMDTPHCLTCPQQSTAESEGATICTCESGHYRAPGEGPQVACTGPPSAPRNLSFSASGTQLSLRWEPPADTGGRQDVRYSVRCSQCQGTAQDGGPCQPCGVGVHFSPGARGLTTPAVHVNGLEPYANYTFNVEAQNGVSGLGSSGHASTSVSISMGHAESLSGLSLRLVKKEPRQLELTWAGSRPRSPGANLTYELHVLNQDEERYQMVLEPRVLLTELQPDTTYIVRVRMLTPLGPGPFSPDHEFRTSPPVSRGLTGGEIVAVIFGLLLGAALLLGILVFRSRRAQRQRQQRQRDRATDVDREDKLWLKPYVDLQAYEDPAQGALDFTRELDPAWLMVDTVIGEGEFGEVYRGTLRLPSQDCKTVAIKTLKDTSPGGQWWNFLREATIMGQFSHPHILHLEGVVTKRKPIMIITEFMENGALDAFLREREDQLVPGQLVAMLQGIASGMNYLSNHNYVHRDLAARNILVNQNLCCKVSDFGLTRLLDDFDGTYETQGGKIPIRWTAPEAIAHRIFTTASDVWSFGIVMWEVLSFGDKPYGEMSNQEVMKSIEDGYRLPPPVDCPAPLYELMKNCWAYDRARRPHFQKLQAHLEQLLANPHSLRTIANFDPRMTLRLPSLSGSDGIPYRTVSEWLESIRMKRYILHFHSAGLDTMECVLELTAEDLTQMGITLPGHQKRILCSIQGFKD

[5] = biological target: Serine/threonine-protein kinase PAK 3 (Homo sapiens) (UniProt O75914); assay: as §1, with “of full length” for “of”, “N-terminal GST/His6-tagged PAK3” for “PAK5”, “in” for “in baculovirus infected”, “tetra LRRWSLG” for “RRRLSFAEPG”; conditions: time 140.0 min; method in brief: as §2
Chain of Serine/threonine-protein kinase PAK 3 (Homo sapiens) (O75914 whole entry, looked up): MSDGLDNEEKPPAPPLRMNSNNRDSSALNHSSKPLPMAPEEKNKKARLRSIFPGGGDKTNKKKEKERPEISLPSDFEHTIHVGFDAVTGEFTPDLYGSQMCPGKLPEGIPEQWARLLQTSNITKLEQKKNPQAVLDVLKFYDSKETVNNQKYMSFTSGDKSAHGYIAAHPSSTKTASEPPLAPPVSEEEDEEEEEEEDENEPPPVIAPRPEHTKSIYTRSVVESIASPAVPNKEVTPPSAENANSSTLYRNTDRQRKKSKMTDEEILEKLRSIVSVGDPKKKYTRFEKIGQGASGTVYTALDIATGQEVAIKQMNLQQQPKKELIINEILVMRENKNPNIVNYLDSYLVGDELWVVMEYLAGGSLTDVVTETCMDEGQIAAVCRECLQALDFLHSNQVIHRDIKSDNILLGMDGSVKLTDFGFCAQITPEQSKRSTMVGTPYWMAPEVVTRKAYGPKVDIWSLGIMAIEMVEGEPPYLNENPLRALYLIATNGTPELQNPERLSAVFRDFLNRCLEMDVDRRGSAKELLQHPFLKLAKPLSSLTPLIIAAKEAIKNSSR

[6] = biological target: Serine/threonine-protein kinase PAK 4 (Homo sapiens, UniProt O96013); assay: as §1, with “of full length” for “of”, “N-terminal GST/His6-tagged PAK4” for “PAK5”, “tetra LRRWSLG” for “RRRLSFAEPG”; conditions: time 140.0 min; method in brief: as §2
Chain of Serine/threonine-protein kinase PAK 4 (O96013 whole entry, looked up): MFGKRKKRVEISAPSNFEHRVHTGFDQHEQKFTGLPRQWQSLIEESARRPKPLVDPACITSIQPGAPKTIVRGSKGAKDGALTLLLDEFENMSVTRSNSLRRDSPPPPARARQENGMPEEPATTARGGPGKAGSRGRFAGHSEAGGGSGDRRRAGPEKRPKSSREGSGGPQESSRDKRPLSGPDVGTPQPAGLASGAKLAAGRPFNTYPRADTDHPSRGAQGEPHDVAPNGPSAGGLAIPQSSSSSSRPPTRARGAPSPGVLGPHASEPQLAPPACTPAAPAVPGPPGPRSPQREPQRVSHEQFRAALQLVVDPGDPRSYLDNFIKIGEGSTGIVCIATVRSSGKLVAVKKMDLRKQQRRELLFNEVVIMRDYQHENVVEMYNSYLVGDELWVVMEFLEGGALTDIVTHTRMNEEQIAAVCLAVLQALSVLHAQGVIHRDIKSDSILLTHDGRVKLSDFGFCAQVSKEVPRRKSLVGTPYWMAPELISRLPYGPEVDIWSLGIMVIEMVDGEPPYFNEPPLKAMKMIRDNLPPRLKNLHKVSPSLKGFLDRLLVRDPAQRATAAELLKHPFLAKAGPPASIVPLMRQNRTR

[7] = biological target: Epidermal growth factor receptor (Homo sapiens) (UniProt P00533); assay: Inhibition of EGFR (unknown origin) assessed as residual activity at 0.1 uM preincubated for 20 min followed by [gamma33P]ATP addition and measured after 120 mins by Hotspot assay relative to control; conditions: time 140.0 min; method in brief: as §2
Chain of Epidermal growth factor receptor (Homo sapiens) (P00533 whole entry): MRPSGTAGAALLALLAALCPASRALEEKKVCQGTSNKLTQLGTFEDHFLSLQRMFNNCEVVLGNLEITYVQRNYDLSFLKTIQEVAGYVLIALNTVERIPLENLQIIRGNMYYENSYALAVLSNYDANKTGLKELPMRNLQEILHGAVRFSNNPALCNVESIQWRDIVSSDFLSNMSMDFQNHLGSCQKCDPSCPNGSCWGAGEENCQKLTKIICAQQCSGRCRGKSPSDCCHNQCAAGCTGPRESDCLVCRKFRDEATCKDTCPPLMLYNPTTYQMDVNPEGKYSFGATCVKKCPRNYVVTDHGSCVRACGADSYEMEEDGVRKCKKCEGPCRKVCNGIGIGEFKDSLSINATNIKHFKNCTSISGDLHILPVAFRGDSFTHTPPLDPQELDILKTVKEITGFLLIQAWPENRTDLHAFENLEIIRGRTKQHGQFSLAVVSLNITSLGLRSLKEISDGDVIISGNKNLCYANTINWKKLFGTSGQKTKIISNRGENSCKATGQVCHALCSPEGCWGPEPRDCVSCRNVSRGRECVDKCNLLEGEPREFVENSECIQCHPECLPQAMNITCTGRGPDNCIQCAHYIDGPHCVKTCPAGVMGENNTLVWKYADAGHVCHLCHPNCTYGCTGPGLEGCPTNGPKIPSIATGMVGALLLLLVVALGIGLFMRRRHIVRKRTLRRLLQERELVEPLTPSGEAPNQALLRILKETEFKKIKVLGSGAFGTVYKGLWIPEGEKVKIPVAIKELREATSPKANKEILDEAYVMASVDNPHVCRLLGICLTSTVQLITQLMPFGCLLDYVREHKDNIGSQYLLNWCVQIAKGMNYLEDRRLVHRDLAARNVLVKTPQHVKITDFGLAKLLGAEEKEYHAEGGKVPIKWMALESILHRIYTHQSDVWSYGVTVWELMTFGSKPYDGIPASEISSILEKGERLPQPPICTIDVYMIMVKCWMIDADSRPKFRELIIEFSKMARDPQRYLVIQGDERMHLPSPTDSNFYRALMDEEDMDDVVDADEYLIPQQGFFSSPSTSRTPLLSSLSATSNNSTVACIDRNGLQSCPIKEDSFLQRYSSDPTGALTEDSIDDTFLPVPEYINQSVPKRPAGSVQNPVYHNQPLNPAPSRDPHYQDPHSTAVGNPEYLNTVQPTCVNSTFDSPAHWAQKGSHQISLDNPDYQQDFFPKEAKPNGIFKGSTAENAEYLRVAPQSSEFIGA

[8] = biological target: Mitogen-activated protein kinase 14 (Homo sapiens) (UniProt Q16539); assay: Inhibition of P38alpha (unknown origin) assessed as residual activity at 0.1 uM preincubated for 20 min followed by [gamma33P]ATP addition and measured after 120 mins by Hotspot assay relative to control; conditions: time 140.0 min; method in brief: as §2
Chain of Mitogen-activated protein kinase 14 (Homo sapiens) (Q16539 whole entry): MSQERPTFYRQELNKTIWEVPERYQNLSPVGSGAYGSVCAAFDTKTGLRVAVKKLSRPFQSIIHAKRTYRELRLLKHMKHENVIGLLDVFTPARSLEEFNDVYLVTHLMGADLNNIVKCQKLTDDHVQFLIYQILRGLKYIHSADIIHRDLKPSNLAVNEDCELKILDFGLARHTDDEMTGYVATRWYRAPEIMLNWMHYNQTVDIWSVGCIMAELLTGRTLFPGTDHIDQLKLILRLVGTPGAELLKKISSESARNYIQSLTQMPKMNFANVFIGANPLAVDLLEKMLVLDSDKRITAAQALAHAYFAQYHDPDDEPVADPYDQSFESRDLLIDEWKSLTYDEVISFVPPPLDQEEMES

[9] = biological target: Tyrosine-protein kinase JAK1 (Homo sapiens) (UniProt P23458); assay: Inhibition of JAK1 (unknown origin) assessed as residual activity at 0.1 uM preincubated for 20 min followed by [gamma33P]ATP addition and measured after 120 mins by Hotspot assay relative to control; conditions: time 140.0 min; method in brief: as §2
[10] = biological target: LIM domain kinase 1 (Homo sapiens) (UniProt P53667); assay: Inhibition of LIMK1 (unknown origin) assessed as residual activity at 0.1 uM preincubated for 20 min followed by [gamma33P]ATP addition and measured after 120 mins by Hotspot assay relative to control; conditions: time 140.0 min; method in brief: as §2
[11] = system: MDA-MB-231; assay: Antiproliferative activity against human MDA-MB-231 cells assessed as growth inhibition at 1 uM after 72 hrs by Cell Titer-Glo assay relative to control; type: functional; conditions: read-out: GI
Method in brief: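 Cells kept at 37 °C in 5% CO2 and plated at 4000 per well. Treated with compound for 72 h. Viability read by CellTiter-Glo luminescence. Each compound run in duplicate, data as means ± SD.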

[12] = biological target: Vascular endothelial growth factor receptor 2 (Homo sapiens) (UniProt P35968); assay: Inhibition of VEGFR2 (unknown origin) assessed as residual activity at 0.1 uM preincubated for 20 min followed by [gamma33P]ATP addition and measured after 120 mins by Hotspot assay relative to control; conditions: time 140.0 min; method in brief: as §2
[13] = biological target: CDK6/cyclin D1 (Homo sapiens) (UniProt P24385+Q00534); assay: Inhibition of CDK6/cyclin Dl (unknown origin) assessed as residual activity at 0.1 uM preincubated for 20 min followed by [gamma33P]ATP addition and measured after 120 mins by Hotspot assay relative to control; type: protein-complex assay; conditions: time 140.0 min; method in brief: as §2
[14] = biological target: Tyrosine-protein kinase Lck (Homo sapiens) (UniProt P06239); assay: Inhibition of LCK (unknown origin) assessed as residual activity at 0.1 uM preincubated for 20 min followed by [gamma33P]ATP addition and measured after 120 mins by Hotspot assay relative to control; conditions: time 140.0 min; method in brief: as §2
[15] = biological target: Tyrosine-protein kinase BTK (Homo sapiens) (UniProt Q06187); assay: Inhibition of BTK (unknown origin) assessed as residual activity at 0.1 uM preincubated for 20 min followed by [gamma33P]ATP addition and measured after 120 mins by Hotspot assay relative to control; conditions: time 140.0 min; method in brief: as §2
[16] = biological target: Serine/threonine-protein kinase PAK 2 (Homo sapiens) (UniProt Q13177); assay: as §1, with “N-terminal GST/His6-tagged PAK2 (D3 to R524 residues)” for “PAK5”, “in” for “in baculovirus infected”; conditions: time 140.0 min; method in brief: as §2
[17] = biological target: Mitogen-activated protein kinase 8 (Homo sapiens) (UniProt P45983); assay: Inhibition of JNK1 (unknown origin) assessed as residual activity at 0.1 uM preincubated for 20 min followed by [gamma33P]ATP addition and measured after 120 mins by Hotspot assay relative to control; conditions: time 140.0 min; method in brief: as §2
[18] = system: MDA-MB-231; assay: Antiinvasive activity against human MDA-MB-231 cells assessed as decrease is number of penetrated cells at 0.25 to 1 uM after 24 hrs by inverted microscopic based Transwell invasion assay relative to control; type: functional; parameters: scale not given: the % may be the effect or the level left; conditions: dose 0.25-1 µM
Method in brief: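 Cells grown to confluence and scratched with a sterile pipette tip, or placed at 1×10^5 cells in serum-free DMEM with 0.1% […] in the upper part of Matrigel-coated Boyden chambers over DMEM with 10% FBS. Compound treatment for 24 h at 37 °C. Read-out is wound distance from images or the count of invaded cells on the lower filter face after fixing and staining. Data given as means ± SD.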

[19] = biological target: T1, Serine/threonine-protein kinase PAK 1; assay: Inhibition of full length recombinant human N-terminal GST/His6-tagged PAK1 expressed in sf9 insect cells assessed as residual activity at 0.1 uM using tetra LRRWSLG as substrate preincubated for 20 min followed by [gamma33P]ATP addition and measured after 120 mins by Hotspot assay relative to control; conditions: time 140.0 min; method in brief: as §2
[20] = biological target: Serine/threonine-protein kinase B-raf (Homo sapiens) (UniProt P15056); assay: Inhibition of BRAF (unknown origin) assessed as residual activity at 0.1 uM preincubated for 20 min followed by [gamma33P]ATP addition and measured after 120 mins by Hotspot assay relative to control; conditions: time 140.0 min; method in brief: as §2
Chain of Serine/threonine-protein kinase B-raf (Homo sapiens) (P15056 whole entry): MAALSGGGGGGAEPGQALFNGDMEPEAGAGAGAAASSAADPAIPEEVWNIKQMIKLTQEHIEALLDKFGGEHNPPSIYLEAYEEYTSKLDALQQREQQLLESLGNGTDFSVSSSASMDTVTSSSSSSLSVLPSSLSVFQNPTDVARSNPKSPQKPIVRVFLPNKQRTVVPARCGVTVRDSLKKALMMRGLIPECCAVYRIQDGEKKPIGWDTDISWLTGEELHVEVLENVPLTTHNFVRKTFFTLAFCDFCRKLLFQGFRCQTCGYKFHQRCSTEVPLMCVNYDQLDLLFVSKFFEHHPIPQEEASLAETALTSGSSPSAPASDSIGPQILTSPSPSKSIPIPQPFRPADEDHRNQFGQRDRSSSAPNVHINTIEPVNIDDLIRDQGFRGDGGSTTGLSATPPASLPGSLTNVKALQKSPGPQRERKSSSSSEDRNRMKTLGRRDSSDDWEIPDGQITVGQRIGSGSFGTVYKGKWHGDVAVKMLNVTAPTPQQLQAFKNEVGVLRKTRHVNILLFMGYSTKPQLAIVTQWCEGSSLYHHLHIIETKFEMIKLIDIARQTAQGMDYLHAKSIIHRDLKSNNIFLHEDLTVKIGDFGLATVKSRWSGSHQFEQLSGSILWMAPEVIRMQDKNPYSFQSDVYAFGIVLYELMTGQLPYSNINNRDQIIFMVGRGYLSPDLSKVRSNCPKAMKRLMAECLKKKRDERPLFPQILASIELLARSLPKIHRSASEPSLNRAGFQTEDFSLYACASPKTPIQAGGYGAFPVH

T1 sequence (Q13153 whole entry): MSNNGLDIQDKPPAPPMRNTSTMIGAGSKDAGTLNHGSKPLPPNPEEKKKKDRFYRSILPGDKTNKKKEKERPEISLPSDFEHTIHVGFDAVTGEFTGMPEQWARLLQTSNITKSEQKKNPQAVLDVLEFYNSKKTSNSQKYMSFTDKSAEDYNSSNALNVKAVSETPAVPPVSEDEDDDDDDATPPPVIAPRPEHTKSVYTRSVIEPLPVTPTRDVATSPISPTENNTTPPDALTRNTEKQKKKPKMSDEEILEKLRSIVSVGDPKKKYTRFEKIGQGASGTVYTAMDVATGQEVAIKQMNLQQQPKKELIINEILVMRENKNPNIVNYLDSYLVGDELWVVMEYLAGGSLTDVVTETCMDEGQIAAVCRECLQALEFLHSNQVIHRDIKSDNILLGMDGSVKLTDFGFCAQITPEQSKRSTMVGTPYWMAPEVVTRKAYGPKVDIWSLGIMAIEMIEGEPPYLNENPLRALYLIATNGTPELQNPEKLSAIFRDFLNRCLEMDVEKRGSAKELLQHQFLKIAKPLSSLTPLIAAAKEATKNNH

- inhibition [1]: Dose-dependent effect
- Activity [2]: 116%
- Activity [3]: 88.4%
- Activity [4]: 91.9%
- Activity [5]: 33.9%
- Activity [6]: 104%
- Activity [7]: 89.3%
- Activity [8]: 78%
- Activity [9]: 88.7%
- Activity [10]: 115%
- Activity [12]: 92.4%
- Activity [13]: 112%
- Activity [14]: 88.6%
- Activity [15]: 99.1%
- Activity [16]: 28%
- Activity [17]: 72.8%
- Activity [19]: 27.6%
- Activity [20]: 84.4%
Structure (SMILES): Cc1cccn(-c2ccc(-c3ccc4c(C(=O)NCc5ccncc5)n[nH]c4c3)c(Cl)c2)c1=O
- inhibition of growth at 1 µM [11]: 6.31%
- Activity [18]: <40%

From ChEMBL document CHEMBL4706541, “Design and synthesis of 1H-indazole-3-carboxamide derivatives as potent and selective PAK1 inhibitors with anti-tumour migration and invasion activities” (Eur J Med Chem, 2020)
